Laboratory results reported in ChEMBL document CHEMBL4390685, “Synthesis, antibacterial and cytotoxic evaluation of flavipucine and its derivatives” (Bioorg Med Chem Lett, 2019).
pIC50: −log10 of the molar value. Converted amounts (≈) assume the structure as drawn. The source made the active and inactive calls. The rule behind the calls is not given here.

Experiments:
[1] = test system: HL-60; assay: Cytotoxicity against human HL60 cells assessed as reduction in cell viability incubated for 48 hrs by WST8 dye based assay; assay type: functional; settings: HL-60, 48 h
How it was run: (§1)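 Suspension leukemia lines (HL-60 promyelocytic, Jurkat T-ALL) exposed to a range of concentrations for 48 h. Viability read by WST-8. IC50 is the concentration giving 50% loss of viability, mean ± SD of triplicates. SN-38 served as positive control.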

[2] = test system: Bacillus subtilis; assay: Bactericidal activity against Bacillus subtilis NBRC 3134 incubated for 18 hrs followed by inoculums transfer to MHA plate and further incubated for 24 hrs; assay type: functional
How it was run: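 MBC determined per CLSI methods following broth microdilution MIC testing. Ampicillin and chloramphenicol served as positive controls.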

[3] = test system: Bacillus subtilis; assay: Antibacterial activity against Bacillus subtilis NBRC 3134 after 18 hrs by broth microdilution method; assay type: functional; settings: NBRC 3134, 18 h
How it was run: (§2)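 Broth microdilution run to CLSI standard methods. MIC taken as the lowest concentration inhibiting growth. Ampicillin and chloramphenicol served as positive controls. Compounds were tested up to 128 µg/mL.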

[4] = test system: Jurkat; assay: Cytotoxicity against human Jurkat cells assessed as reduction in cell viability incubated for 48 hrs by WST8 dye based assay; assay type: functional; how it was run: as §1
[5] = test system: HCT-116; assay: Cytotoxicity against human HCT116 cells assessed as reduction in cell viability incubated for 48 hrs by WST8 dye based assay; assay type: functional; settings: HCT-116, 48 h
How it was run: (§3)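 Adherent human cancer lines (A549 lung, HCT116 colon, HeLa cervix, TE8 esophageal squamous) exposed to a range of concentrations for 48 h. Viability read by WST-8. IC50 taken as 50% inhibition of viability, mean ± SD of triplicate experiments. SN-38 served as positive control. Tested up to 100 μM.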

[6] = test system: HEK293; assay: Cytotoxicity against human HEK293 cells assessed as reduction in cell viability incubated for 48 hrs by WST8 dye based assay; settings: HEK293, 48 h
How it was run: (§4)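 Adherent non-cancer cells (HEK293, Ad5-transformed embryonic kidney; MRC-5, normal diploid fibroblast) treated with graded concentrations for 48 h. WST-8 viability read-out. IC50 reported as mean ± SD of triplicate experiments. SN-38 served as positive control. Tested up to 50 μM.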

[7] = test system: A549; assay: Cytotoxicity against human A549 cells assessed as reduction in cell viability incubated for 48 hrs by WST8 dye based assay; assay type: functional; settings: A549, 48 h; how it was run: as §3
[8] = test system: Escherichia coli; assay: Antibacterial activity against Escherichia coli NBRC 3301 after 17 hrs by broth microdilution method; assay type: functional; settings: NBRC 3301, 17 h; how it was run: as §2
[9] = test system: HeLa; assay: Cytotoxicity against human HeLa cells assessed as reduction in cell viability incubated for 48 hrs by WST8 dye based assay; assay type: functional; how it was run: as §3
[10] = test system: TE-8; assay: Cytotoxicity against human TE8 cells assessed as reduction in cell viability incubated for 48 hrs by WST8 dye based assay; assay type: functional; settings: TE-8, 48 h; how it was run: as §3
[11] = test system: MRC5; assay: Cytotoxicity against human MRC5 cells assessed as reduction in cell viability incubated for 48 hrs by WST8 dye based assay; settings: MRC5, 48 h; how it was run: as §4
[12] = test system: HL-60; assay: Induction of DNA fragmentation in human HL60 cells at 0.5 to 5 uM after 6 hrs by […] staining-based agarose gel electrophoresis; assay type: functional, cell-based
[13] = test system: HL-60; assay: Induction of cell death in human HL60 cells assessed as reduction in cell viability at 2 uM incubated for 6 hrs after pre-treatment with caspase inhibitor Z-Asp-CH2-DCB for 1 hr by WST8 dye based assay; assay type: functional

SMILES | pIC50 [1] | MBC [2] [µg/mL] | MIC [3] [µg/mL] | pIC50 [4] | pIC50 [5] | pIC50 [6] | pIC50 [7] | MIC [8] [µg/mL] | pIC50 [9] | pIC50 [10] | pIC50 [11] | Activity [12] | Activity [13]
CC1=CC(=O)[C@]2(O[C@@H]2C(=O)CC(C)C)C(=O)N1 | 5.77 | 8 (≈ 33.7 µM) | 8 (≈ 33.7 µM) |  |  |  |  |  |  |  |  |  | 
CC1=CC(=O)[C@@]2(O[C@H]2C(=O)CC(C)C)C(=O)N1 | 5.80 | 8 (≈ 33.7 µM) | 8 (≈ 33.7 µM) |  |  |  |  |  |  |  |  |  | 
CC(C)CC(=O)[C@@H]1O[C@@]12C(=O)C=C(Cc1ccccc1)NC2=O (racemic) | 4.43 | 128 (≈ 408 µM) | 128 (≈ 408 µM) | < 4.30 | < 4.00 | < 4.30 | < 4.00 | > 128 | < 4.00 | < 4.00 | < 4.30 |  | 
CC(C)C[C@]1(O)NC(=O)[C@]2(OC(Cc3ccccc3)=CC2=O)[C@H]1O (racemic) | 4.55 | > 128 | > 128 | < 4.30 | < 4.00 | < 4.30 | < 4.00 | > 128 | < 4.00 | < 4.00 | < 4.30 |  | 
CC1=CC(=O)[C@]2(O1)C(=O)N[C@@](O)(CC(C)C)[C@@H]2O (racemic) | < 4.30 | > 128 | > 128 | < 4.30 | < 4.00 | < 4.30 | < 4.00 | > 128 | < 4.00 | < 4.00 | < 4.30 |  | 
CC(C)CC(=O)C1Oc2cc(Cc3ccccc3)[nH]c(=O)c2O1 (racemic) | < 4.30 | > 128 | > 128 | < 4.30 | < 4.00 | < 4.30 | < 4.00 | > 128 | < 4.00 | < 4.00 | < 4.30 |  | 
CC(C)C[C@@]12NC(=O)[C@]3(O)C(=O)C[C@@](C)(O[C@@H]31)O2 (racemic) | 4.42 | > 128 | > 128 | < 4.30 | < 4.00 | < 4.30 | < 4.00 | > 128 | < 4.00 | < 4.00 | < 4.30 |  | 
Cc1cc2c(c(=O)[nH]1)OC(C(=O)CC(C)C)O2 (racemic) | 4.70 | > 128 | > 128 | < 4.30 | < 4.00 | < 4.30 | < 4.00 | > 128 | < 4.00 | < 4.00 | < 4.30 |  | 
CC1=CC(=O)C2(OC2C(=O)CC(C)C)C(=O)N1 (racemic) | 5.74 | 8 (≈ 33.7 µM) | 8 (≈ 33.7 µM) | 5.10 | 4.52 | 4.44 | 4.49 | > 128 | 4.39 | 4.67 | 4.48 | inactive | Active
CCc1c2c(nc3ccc(O)cc13)-c1cc3c(c(=O)n1C2)COC(=O)[C@]3(O)CC [7-ETHYL-10-HYDROXYCAMPTOTHECIN] | 5.62 |  |  | > 6.00 | > 6.00 | > 6.00 | 5.18 |  | 4.88 | > 6.00 | 4.82 |  | 
CC1(C)S[C@@H]2[C@H](NC(=O)[C@H](N)c3ccccc3)C(=O)N2[C@H]1C(=O)O [AMPICILLIN] |  | < 0.5 | < 0.5 |  |  |  |  | 4 (≈ 11.4 µM) |  |  |  |  | 
O=C(N[C@H](CO)[C@H](O)c1ccc([N+](=O)[O-])cc1)C(Cl)Cl [CHLORAMPHENICOL] |  | 64 (≈ 198 µM) | 4 (≈ 12.4 µM) |  |  |  |  |  |  |  |  |  | 
